# Results from publication PMC4709821 (ACS Infectious Diseases, 2015).
# Tests used:
# Mpk1 phosphorylation = assay: Western blot of Mpk1 phosphorylation in C. neoformans; assay type: cell-based; details: exponential phase cells, MPK1-FLAG strain
# [1] = test system: Rlm1-lacZ reporter of CWIP activity; assay: Rlm1-lacZ cell wall integrity pathway; assay type: cell-based, S. cerevisiae; details: exposure of cells harboring the reporter plasmid
# Outline: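 S. cerevisiae CRY2 (W303 background) carried a plasmid with lacZ driven by two consensus Rlm1 binding sites. Cells were grown overnight in SC lacking uracil at 30 °C, diluted to 0.1 OD600 in YPD and grown to 0.4. They were dispensed at 0.05 OD600, and test compound was pinned in. Plates stood 4 h at room temperature before Gal-Screen luminescence read-out against solvent wells. Values are the mean of three replicates.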
# [2] = Stability in human plasma; assay type: in vitro ADME; details: after 5 h of incubation
# [3] = test system: C. neoformans strain CM108; assay: MIC at 30 and 37 °C with strain CM108; assay type: cell-based; details: Cryptococcus neoformans
# Outline: (§1)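 MIC was determined by the CLSI-approved method, read at a 72 h end point. Congenic CM108 and mpk1Δ strains came from the Fungal Genetics Stock Center. CM108 was tested at 30 and 37 °C and mpk1Δ at 30 °C.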
# [4] = test system: protein kinase C 1 (Pkc1); assay: Cellular protein kinase C activity; assay type: biochemical, C. neoformans; details: cell lysates
# Outline: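 Cells were grown overnight in YPD at 30 °C, washed three times in DPBS, adjusted to 1 × 10^7 cells/mL and lysed with glass beads in kit extraction buffer. Equal total protein plus a dilution series of test compound went into each reaction with a fluorescent Pkc1-specific substrate for 30 min. Products were separated on agarose gel, quantified by densitometry and expressed as % of DMSO reactions. Staurosporine served as reference inhibitor.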
# C. neoformans mpk1Δ = assay: MIC against the congenic mpk1Δ strain; assay type: cell-based, Cryptococcus neoformans; details: 30 °C
# Outline: as §1
# [5] = Stability in mouse plasma; assay type: in vitro ADME; details: after 5 h of incubation
# C. neoformans [6] = assay: Alamar blue viability assay with and without 1 M sorbitol; assay type: cell-based, Cryptococcus neoformans
# Outline: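 C. neoformans was grown overnight in YPD at 30 °C and seeded at 1.5 × 10^4 cells/mL into a dilution series of test compound, in synthetic complete medium with or without 1 M sorbitol. Plates ran 24 h at 37 °C, then Alamar blue (1:10) was added for 2 h at 37 °C. Fluorescence (Ex 544/Em 590) was compared to DMSO wells, and IC50 was obtained by curve fitting.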
# C. neoformans H99 cells = assay: Checkerboard assay of interaction with caspofungin; assay type: cell-based, Cryptococcus neoformans
# HEK293 cells = assay: Mammalian cell cytotoxicity; assay type: cell-based, human; details: higher concentrations not tested
# C. neoformans [7] = details: cited from earlier work
smiles,measurement,setting,value
O=S(=O)(O)c1cc(Nc2nc(Nc3ccccc3)nc(N(CCO)CCO)n2)ccc1/C=C/c1ccc(Nc2nc(Nc3ccccc3)nc(N(CCO)CCO)n2)cc1S(=O)(=O)O [Calcofluor white],Mpk1 phosphorylation caused by the agent alone,Mpk1 phosphorylation,induced phosphorylation of Mpk1
same,increase in β-galactosidase activity,[1],5 fold
"Cc1ccc(C(C)C)c(OCCn2c(S)nc3ccccc32)c1 [Compound 1, 1-(2-(2-isopropyl-5-methylphenoxy)ethyl)-1H-benzo[d]imidazole-2(3H)-thione]",remaining intact in plasma,[2],100%
same,MIC,"[3]; CM108, 30 °C",16 µg/mL
same,MIC,"[3]; CM108, 37 °C",8 µg/mL
same,protein kinase C activity as percentage of DMSO-treated samples,[4]; concentrations as high as 10-fold above its MIC,91 ± 3%
same,activity against strain from which MPK1 has been deleted,C. neoformans mpk1Δ,active
same,remaining intact in plasma,[5],100%
same,sorbitol suppression of anticryptococcal activity,C. neoformans [6],sorbitol-suppressable
same,fractional inhibitory concentration index (FICI),"C. neoformans H99 cells; combination of 1 with caspofungin, 1 at 2-fold below its MIC",0.625
same,reduction of the concentration of caspofungin needed to inhibit C. neoformans,C. neoformans H99 cells; subinhibitory concentrations of 1,8 fold
same,concentration up to which nontoxic,HEK293 cells,≥ 80 µM
CCN(CC)CCOc1ccc(C(=C(Cl)c2ccccc2)c2ccccc2)cc1 [clomiphene],AK signal / cell lysis,C. neoformans [7]; positive control of the screen,strong AK signal
OC(Cn1cncn1)(Cn1cncn1)c1ccc(F)cc1F [fluconazole],AK activity compared to solvent controls,C. neoformans [7],no increase
"CN[C@@H]1C[C@H]2O[C@@](C)([C@@H]1OC)n1c3ccccc3c3c4c(c5c6ccccc6n2c5c31)C(=O)NC4 [staurosporine, reference compound]",reduction in Pkc1 activity,[4]; data not shown,25%
